Assay results from different studies.
Protocols differ between the studies behind these lines.
Cell line: PC-3
Read-out: cell growth or viability

Structure (SMILES)	technique	time	IC50 [µM]
C/C=C/C(=O)Nc1ccc(Cn2cc(C[C@@]3(O)C[C@@H]4c5cc(OCc6cc(C)cc(C)c6)c(OCc6cc(C)cc(C)c6)cc5CCN4[C@@H](C)C3)nn2)cc1	MTT		0.364
O=C(N/N=C/c1cccn1CCN1CCCCC1)Nc1cc2c(Nc3ccc(F)c(Cl)c3)ncnc2cc1O[C@H]1CCOC1	MTT	72 h	1.57
COc1ccnc(COc2ccc(NC(=O)Nc3ccc(Cl)c(C(F)(F)F)c3)cc2)c1OC	MTT	72 h	> 100
COc1cccc2c1C(=O)c1c(O)c3c(c(O)c1C2=O)C[C@@](O)(C(=O)CO)C[C@@H]3O[C@H]1C[C@H](N)[C@H](O)[C@H](C)O1	MTS	48 h	0.68
CCN(CC)CCn1cccc1/C=N/NC(=O)Nc1cc2c(Nc3ccc(F)c(Cl)c3)ncnc2cc1O[C@H]1CCOC1	MTT	72 h	0.15
COCCCOc1ccnc(COc2ccc(NC(=O)Nc3ccc(Cl)cc3)cc2)c1C	MTT	72 h	> 100
N=C(Nc1ccccc1)c1cc2c(-c3ccccc3)n[nH]c2c(Nc2ccccc2)n1	MTS	48 h	1.2
CCN(CC)CCCn1cccc1/C=N/NC(=O)Nc1cc2c(Nc3ccc(F)c(Cl)c3)ncnc2cc1OC	MTT	72 h	1.18
COc1c(C)cnc(COc2ccc(NC(=O)Nc3ccc(Cl)cc3)cc2)c1C	MTT	72 h	47.9
CN(C)CCCn1cccc1/C=N/NC(=O)Nc1cc2c(Nc3ccc(F)c(Cl)c3)ncnc2cc1O[C@H]1CCOC1	MTT	72 h	3.74
CCCCc1ccc2[nH]c(NC(=O)OC)nc2c1	CCK-8	72 h	0.15
CCOC(=O)c1cc2cc(Nc3ncnc4cc(OCCCN5CCC(C)CC5)c(OC)cc34)ccc2s1	MTT		> 100
Cc1cc(C)cc(COc2cc3c(cc2OCc2cc(C)cc(C)c2)[C@H]2C[C@](O)(Cc4cn(Cc5ccncc5)nn4)C[C@H](C)N2CC3)c1	MTT		0.167
COc1ccc2c(N(C)c3ccc(/C(C)=N/OCCN)cc3)c3c(Cl)coc3nc2c1	trypan blue	72 h	1.59
COc1ccc(NC(=O)Nc2ccc(OCc3nccc(OCC(F)(F)F)c3C)cc2)cc1	MTT	72 h	89.1
C#CC[C@]1(O)C[C@@H]2c3cc(OCc4cc(C)cc(C)c4)c(OCc4cc(C)cc(C)c4)cc3CCN2[C@@H](C)C1	MTT		0.523
COc1cc2ncnc(Nc3ccc(F)c(Cl)c3)c2cc1NC(=O)N/N=C/c1cccn1CCCN1CCOCC1	MTT	72 h	0.05
[Cl-].[Cl-].[Cl-].[Fe+3]	resazurin	72 h	4800
C/C=C/C(=O)Nc1ccc(CCn2cc(C[C@@]3(O)C[C@@H]4c5cc(OCc6cc(C)cc(C)c6)c(OCc6cc(C)cc(C)c6)cc5CCN4[C@@H](C)C3)nn2)cc1	MTT		0.273
COc1cc2ncnc(Nc3ccc(F)c(Cl)c3)c2cc1NC(=O)N/N=C/c1cccn1CCN1CCCC1	MTT	72 h	1.24
